Measured values as given in publication PMC9279629 (Acta Pharmaceutica Sinica. B, 2021).
pIC50: −log10 of the molar value.

Columns and labels:
[1] = molecular target: PDE10A (Homo sapiens, UniProt Q9Y233); assay: PDE10A inhibition, fluorescence polarization; type: biochemical
Method in brief: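 Test compound was dissolved in DMSO, stored at −20 °C and tested in a 10-point, 3-fold serial dilution from a top concentration of 1 µmol/L (n = 3). Enzyme activity was read by fluorescence polarization, and IC50 was derived from the concentration–response data.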

[2] = test system: PDE1A/B/C, PDE2A, PDE3A/B, PDE4A/B/C/D, PDE5A, PDE7A, PDE8A, PDE9A; assay: PDE selectivity panel, fluorescence polarization, single dose 5 μmol/L; type: biochemical; conditions: concentrations up to 5 μmol/L

PDE10A, sequence (Q9Y233 whole entry): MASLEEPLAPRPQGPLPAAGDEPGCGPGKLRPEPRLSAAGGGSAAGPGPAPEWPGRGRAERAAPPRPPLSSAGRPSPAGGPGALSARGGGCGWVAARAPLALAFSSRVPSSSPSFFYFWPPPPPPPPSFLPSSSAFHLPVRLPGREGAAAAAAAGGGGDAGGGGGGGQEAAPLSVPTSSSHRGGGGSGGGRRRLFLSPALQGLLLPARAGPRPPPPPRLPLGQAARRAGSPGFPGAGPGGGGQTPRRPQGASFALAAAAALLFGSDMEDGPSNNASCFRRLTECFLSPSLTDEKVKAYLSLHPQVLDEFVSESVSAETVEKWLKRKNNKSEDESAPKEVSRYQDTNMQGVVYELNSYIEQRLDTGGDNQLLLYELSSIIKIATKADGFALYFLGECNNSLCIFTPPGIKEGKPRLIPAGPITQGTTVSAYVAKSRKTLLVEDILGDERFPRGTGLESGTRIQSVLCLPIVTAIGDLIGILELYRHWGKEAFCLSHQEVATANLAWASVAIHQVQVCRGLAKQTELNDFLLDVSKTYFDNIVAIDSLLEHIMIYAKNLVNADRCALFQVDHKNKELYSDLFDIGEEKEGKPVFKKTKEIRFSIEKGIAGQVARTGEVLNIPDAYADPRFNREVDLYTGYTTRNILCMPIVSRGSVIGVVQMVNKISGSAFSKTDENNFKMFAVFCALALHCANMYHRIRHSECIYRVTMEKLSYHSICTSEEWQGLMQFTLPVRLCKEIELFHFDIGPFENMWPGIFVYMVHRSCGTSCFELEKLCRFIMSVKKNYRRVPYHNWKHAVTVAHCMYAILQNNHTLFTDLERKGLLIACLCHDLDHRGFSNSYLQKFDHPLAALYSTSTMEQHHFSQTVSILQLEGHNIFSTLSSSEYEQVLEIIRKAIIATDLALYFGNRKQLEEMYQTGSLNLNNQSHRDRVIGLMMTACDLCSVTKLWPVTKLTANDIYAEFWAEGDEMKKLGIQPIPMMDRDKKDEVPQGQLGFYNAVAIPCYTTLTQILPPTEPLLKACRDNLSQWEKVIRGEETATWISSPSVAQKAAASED

pIC50 [1]: 8.68
Structure (SMILES): Cc1ccc2c(=O)n(-c3ccc(F)cc3)c(CCN3C(=O)c4cccc(OC(C)C)c4C3=O)nc2c1 [compound 9, 2-(2-(3-(4-Fluorophenyl)-7-methyl-4-oxo-3,4-dihydroquinazolin-2-yl)ethyl)-4-isopropoxyisoindoline-1,3-dione]
inhibition of other PDE subtypes [2]: no significant inhibition
